Source: PMC10839685 (iScience, 2024)
“And” between values parts separate entries of the source, which are not always exact repeats. Equal entries are not always repeated. “Also recorded” adds a separate entry of the source.

Experiments:
[1] = tested on: human imidazoline receptors (I1, I2); settings: cited from earlier work
AgDI from E. faecalis = settings: substrate, cited from earlier work
[2] = molecular target: T1, E. coli agmatinase (EcAGM) (Escherichia coli, UniProt P60651); assay: E. coli agmatinase; format: biochemical; settings: for Ki: EcAGM, competitive inhibition, pH 7.5, 100 mM HEPES, 2 mM MnCl2, substrate agmatine
T1 sequence (P60651 1-306): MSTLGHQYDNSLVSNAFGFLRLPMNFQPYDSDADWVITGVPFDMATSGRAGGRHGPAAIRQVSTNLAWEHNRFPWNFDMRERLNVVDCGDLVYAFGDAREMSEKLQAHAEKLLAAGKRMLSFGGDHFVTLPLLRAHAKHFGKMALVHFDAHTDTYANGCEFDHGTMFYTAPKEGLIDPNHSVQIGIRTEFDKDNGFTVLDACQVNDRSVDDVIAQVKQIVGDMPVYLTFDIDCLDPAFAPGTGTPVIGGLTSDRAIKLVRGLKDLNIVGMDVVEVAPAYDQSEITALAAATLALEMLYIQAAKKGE

[3] = tested on: E. faecalis agmatine deiminase (AgDI); assay: Agmatine deiminase activity, GDH coupled enzyme assay; format: biochemical, Enterococcus faecalis; settings: pH 7.5
How it was run: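 His-tagged, codon-optimized E. faecalis AgDI was expressed in E. coli (LB without added metal, 1 mM IPTG, 16°C, 20 h) and purified by Ni-affinity chromatography. Agmatine-initiated ammonia release was coupled to GDH (2.5 U/mL) with 5 mM 2-oxoglutarate, 0.3 mM NADH and 0.8 mM ADP in HEPES-NaOH pH 7.5. Initial rates came from continuous A340 (ε 6220 M⁻¹cm⁻¹, 0.56 cm path).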

complex IV = settings: cited from earlier work
[4] = 1000–2000 mg daily; cited from earlier work
[5] = tested on: EcAGM, CbAGM, GpuA, AGMAT, ARG1 and ARG2; assay: HPLC analysis for metformin transformation by purified enzymes; format: in vitro ADME; settings: 1 mM metformin, 10 μg purified enzyme, 20 mM CHES pH 9, overnight
How it was run: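 His-tagged enzymes were expressed in E. coli BL21(DE3) and purified by Ni-affinity IMAC. ARG2 and AGMAT were mitochondrial-signal truncations (ARG2 Δ1-24/Δ331-354, AGMAT Δ1-35). Metformin was incubated with each enzyme, then analysed by reversed-phase C18 HPLC with an isocratic mobile phase of 75:25 (v/v) acetonitrile:10 mM potassium phosphate pH 6.6, which separates guanylurea from metformin.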

[6] = molecular target: serine hydroxymethyltransferase 2; settings: read-out: Ki, serine hydroxymethyltransferase 2; mixed inhibition; cited from earlier work
[7] = cited from earlier work
type 2 diabetes patients = settings: cited from earlier work
human PEN2 protein = settings: cited from earlier work
[8] = molecular target: C. butyricum agmatinase (CbAGM) (Clostridium butyricum, UniProt C4IHF6); format: biochemical; settings: 5000 µM
Sequence of C. butyricum agmatinase (CbAGM) (C4IHF6 1-283): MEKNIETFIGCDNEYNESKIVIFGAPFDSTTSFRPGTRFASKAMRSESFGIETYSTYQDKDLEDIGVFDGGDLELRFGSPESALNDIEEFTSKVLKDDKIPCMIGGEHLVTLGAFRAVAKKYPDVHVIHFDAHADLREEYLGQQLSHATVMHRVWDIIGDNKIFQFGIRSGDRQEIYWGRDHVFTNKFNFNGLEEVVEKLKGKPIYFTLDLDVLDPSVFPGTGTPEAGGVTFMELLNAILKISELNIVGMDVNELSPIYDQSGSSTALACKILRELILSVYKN

NCCCCN=C(N)N [agmatine]
binding and agonism at human imidazoline receptors (I1, I2) [1]: micromolar range | Km (AgDI from E. faecalis; read-out: KM, AgDI from E. faecalis): 35 µM | kcat, AgDI from E. faecalis (AgDI from E. faecalis): 840 s⁻¹

CCCCNC(=N)NC(=N)N [buformin]
Ki [2]: 0.1 mM

CC(C)=CCN=C(N)N [galegine]
inhibition of agmatine deiminase (AgDI) ([3]; 5 mM galegine): not inhibited | Ki [2]: 0.007 mM

CN(C)C(=N)N=C(N)N [metformin]
inhibition of agmatine deiminase (AgDI) ([3]; 50 mM metformin): not inhibited | inhibition of agmatine deiminase (AgDI) ([3]; 50 mM metformin, listed as Metformin): does not inhibit | inhibitory concentration, mitochondrial respiration proteins like complex IV (complex IV): hundreds of micromolar | fraction excreted into wastewater [4]: > 80% | predicted reduction in the maximum velocity of EcAGM-like enzymes ([2]; 5 mM metformin, 20 μM agmatine, steady state Michaelis-Menten model): 83% | Ki [2]: 1.1 mM and 1 mM and ~1 mM | transformation of metformin by ureohydrolase homologs [5]: No metabolism; also recorded: No transformation | Ki [6]: 13 mM | concentration of metformin in the human gut [7]: 1000 to 10000 µM | effectiveness of intravenous administration in type 2 diabetes patients (type 2 diabetes patients): little or no effectiveness | binding constant, human PEN2 protein (human PEN2 protein): micromolar range | predicted reduction in the maximum velocity of CbAGM-like enzymes [8]: 27%

[H]/N=C(/N)N/C(=N/[H])NCCc1ccccc1 [phenformin]
Ki [2]: 0.6 mM
